Activity calls are given as the source filed them. The rule behind the calls is not given here.
Tests used:
[1] = test system: SN12C; test: Antiproliferative activity in human SN12C cells assessed as cell growth inhibition after 48 hrs by SRB assay; format: functional
Procedure, shortened: (§1)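 NCI-60 screen: cells exposed to compound at 100, 10, 1, 0.1 and 0.01 μM for 48 h, then sulforhodamine B staining. Optical density ratio to control plotted as percent growth versus log10 concentration; GI50 interpolated between points above and below 50% growth.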

[2] = target: T1, DNA topoisomerase 1 (Homo sapiens) (UniProt P11387); test: Inhibition of human recombinant Top1 expressed in baculovirus using [32P]-3-end labeled 117 bp DNA oligonucleotide as substrate assessed as enzyme mediated DNA cleavage at 0.1 to 100 uM after 20 mins by SDS-PAGE analysis relative to camptothecin; set-up: scale not given: the % may be the effect or the level left
T1 sequence (whole entry): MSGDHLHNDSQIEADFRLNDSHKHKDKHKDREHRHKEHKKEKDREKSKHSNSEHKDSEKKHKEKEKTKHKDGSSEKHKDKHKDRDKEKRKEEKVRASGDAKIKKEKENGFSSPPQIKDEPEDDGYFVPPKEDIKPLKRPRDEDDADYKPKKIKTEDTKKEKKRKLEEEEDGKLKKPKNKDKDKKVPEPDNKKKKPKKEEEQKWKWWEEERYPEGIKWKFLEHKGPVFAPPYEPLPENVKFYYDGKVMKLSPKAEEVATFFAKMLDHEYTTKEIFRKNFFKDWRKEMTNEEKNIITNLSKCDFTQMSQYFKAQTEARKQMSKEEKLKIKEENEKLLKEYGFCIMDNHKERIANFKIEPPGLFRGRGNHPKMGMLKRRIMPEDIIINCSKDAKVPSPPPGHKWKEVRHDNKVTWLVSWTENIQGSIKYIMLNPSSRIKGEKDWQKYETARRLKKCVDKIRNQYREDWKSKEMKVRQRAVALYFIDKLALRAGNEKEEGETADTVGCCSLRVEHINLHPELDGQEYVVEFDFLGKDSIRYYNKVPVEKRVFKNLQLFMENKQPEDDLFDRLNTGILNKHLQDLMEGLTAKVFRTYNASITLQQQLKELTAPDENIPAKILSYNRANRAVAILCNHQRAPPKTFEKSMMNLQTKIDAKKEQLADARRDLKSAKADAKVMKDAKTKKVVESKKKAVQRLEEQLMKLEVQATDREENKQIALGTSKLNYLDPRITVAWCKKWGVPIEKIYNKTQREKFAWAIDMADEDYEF
Procedure, shortened: (§2)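 Baculovirus-purified human recombinant Top1 with ~2 nM 117-bp oligonucleotide, 3'-end labeled by Klenow fill-in with [α-32P]dGTP. Stopped with 0.5% SDS and formamide dye; 20% denaturing PAGE, phosphoimager.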

[3] = Antiproliferative activity in human SF539 cells assessed as cell growth inhibition after 48 hrs by SRB assay; format: functional; conditions: SF-539, 48 h; procedure, shortened: as §1
[4] = Antiproliferative activity in human UACC62 cells assessed as cell growth inhibition after 48 hrs by SRB assay; format: functional; conditions: UACC-62, 48 h; procedure, shortened: as §1
[5] = Antiproliferative activity in human HOP62 cells assessed as cell growth inhibition after 48 hrs by SRB assay; format: functional; conditions: HOP-62, 48 h; procedure, shortened: as §1
[6] = Antiproliferative activity in human HCT116 cells assessed as cell growth inhibition after 48 hrs by SRB assay; format: functional; conditions: HCT-116, 48 h; procedure, shortened: as §1
[7] = Antiproliferative activity in human DU145 cells assessed as cell growth inhibition after 48 hrs by SRB assay; format: functional; conditions: DU-145, 48 h; procedure, shortened: as §1
[8] = Antiproliferative activity in human […] cells assessed as cell growth inhibition after 48 hrs by SRB assay; format: functional; procedure, shortened: as §1
[9] = test system: MCF7; test: Antiproliferative activity in human MCF7 cells assessed as cell growth inhibition after 48 hrs by SRB assay; format: functional; conditions: MCF7, 48 h; procedure, shortened: as §1
[10] = target: T1, DNA topoisomerase 1 (Homo sapiens); test: Inhibition of human recombinant Top1 expressed in baculovirus using [32P]-3-end labeled 117 bp DNA oligonucleotide as substrate assessed as enzyme mediated DNA cleavage after 20 mins by SDS-PAGE analysis relative to camptothecin; set-up: concentration or dose not given beside the values; procedure, shortened: as §2
[11] = test system: Plasma; test: Drug uptake in rat plasma treated with of 2-Methoxy-6-(3-morpholinopropyl)-5,12-dioxo-6,12-dihydro 5H-[1,3]dioxolo[4,5:5,6]indeno[1,2-c]isoquinolin-3-yl Acetate after 15 mins by LC-MS/MS analysis; format: ADME, cell-free; conditions: 0.25 h
Procedure, shortened: (§3)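 Rat plasma at 37 °C with compound at 5 μM, duplicate runs alongside enalapril and warfarin controls. Aliquots taken at 0, 1, 3, 5 and 15 min into three volumes ice-cold methanol with propranolol internal standard, held ≥10 min at -20 °C, centrifuged. Parent quantified by LC-MS/MS in positive ion mode, expressed as % of time-zero concentration.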

[12] = Drug uptake in RPMI1640 medium treated with2-Methoxy-6-(3-morpholinopropyl)-5,12-dioxo-6,12-dihydro-5H-[1,3]dioxolo[4,5:5,6]indeno[1,2-c]isoquinolin-3-yl Methyl Succinate by at 10 uM after 99 hrs by LC-MS analysis; format: physicochemical
Procedure, shortened: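 Compound (10 μM) incubated in cell-free RPMI 1640 medium at 37 °C for 99 h. Aliquot filtered and analysed by LC-MS, diode-array detection at 280 nm, flow 0.75 mL/min, for conversion to parent phenol.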

[13] = Half life in rat plasma at 5 uM by LC-MS/MS analysis; format: ADME, cell-free; procedure, shortened: as §3
[14] = test system: Plasma; test: Drug metabolism in rat plasma assessed as compound 9 formation at 5 uM after 15 mins by LC-MS/MS analysis; format: ADME, cell-free; conditions: 0.25 h; procedure, shortened: as §3

SMILES	GI50 [1] [nM]	Activity [2] [%]	GI50 [3] [nM]	GI50 [4] [nM]	GI50 [5] [nM]	GI50 [6] [nM]	GI50 [7] [nM]	GI50 [8] [nM]	GI50 [9] [nM]	Activity [10]	Drug uptake [11]	Drug uptake [12]	half-life at 5 µM [13] [s]	Drug metabolism [14]
COc1cc2c3c(n(CCCN4CCOCC4)c(=O)c2cc1OS(=O)(=O)O)-c1cc2c(cc1C3=O)OCO2	355	50	263	263	389	389	417	1120	209	–	–	–	–	–
COC(=O)CCC(=O)Oc1cc2c(=O)n(CCCN3CCOCC3)c3c(c2cc1OC)C(=O)c1cc2c(cc1-3)OCO2	< 10	–	< 10	18	16	20	14	37	< 10	inactive	–	–	–	–
COc1cc2c3c(n(CCCN4CCOCC4)c(=O)c2cc1OC(=O)c1cccnc1)-c1cc2c(cc1C3=O)OCO2	< 10	–	< 10	< 10	< 10	< 10	< 10	15	< 10	20%	–	–	–	–
COc1cc2c(=O)n(CCCN3CCOCC3)c3c(c2cc1OC(=O)N(C)C)C(=O)c1cc2c(cc1-3)OCO2	2400	75	1860	4470	1700	6070	1550	12000	22	–	–	–	–	–
COC(=O)CCC(=O)Oc1cc2c3c(n(CCCN4CCOCC4)c(=O)c2cc1OC)-c1cc2c(cc1C3=O)OCO2	< 10	–	< 10	< 10	< 10	14	< 10	66	< 10	20%	–	–	–	–
COc1cc2c(=O)n(CCCN3CCOCC3)c3c(c2cc1OC(=O)c1ccccc1)C(=O)c1cc2c(cc1-3)OCO2	54	20	37	96	79	850	51	4570	33	–	–	–	–	–
COc1cc2c3c(n(CCCN4CCOCC4)c(=O)c2cc1O)-c1cc2c(cc1C3=O)OCO2	< 10	–	< 10	< 10	10	20	< 10	30	< 10	75%	Active	Active	–	–
COc1cc2c3c(n(CCCN4CCOCC4)c(=O)c2cc1OC(=O)c1ccccc1)-c1cc2c(cc1C3=O)OCO2	195	–	135	59	2140	5890	724	30900	15	20%	–	–	–	–
COc1cc2c(=O)n(CCCN3CCOCC3)c3c(c2cc1O)C(=O)c1cc2c(cc1-3)OCO2	–	–	–	–	–	–	–	871	–	50%	–	–	–	–
COc1cc2c3c(n(CCCN4CCOCC4)c(=O)c2cc1OC(C)=O)-c1cc2c(cc1C3=O)OCO2	< 10	–	< 10	< 10	< 10	< 10	< 10	269	< 10	inactive	–	–	54	metabolite_detected
COc1cc2c(=O)n(CCCN3CCOCC3)c3c(c2cc1OC(=O)c1cccnc1)C(=O)c1cc2c(cc1-3)OCO2	< 10	75	< 10	22	12	30	13	295	< 10	–	–	–	–	–
COc1cc2c(=O)n(CCCN3CCOCC3)c3c(c2cc1OC(C)=O)C(=O)c1cc2c(cc1-3)OCO2	< 10	50	< 10	18	18	29	< 10	138	< 10	–	–	–	–	–
COc1cc2c3c(n(CCCN4CCOCC4)c(=O)c2cc1OC)-c1cc2c(cc1C3=O)OCO2 [INDOTECAN]	–	–	40	30	–	–	–	74100	374	100%	–	–	–	–
COc1cc2c3c(n(CCCN4CCOCC4)c(=O)c2cc1OC(=O)N(C)C)-c1cc2c(cc1C3=O)OCO2	25	–	21	17	32	26	32	105	< 10	50%	–	–	–	–

— ChEMBL document CHEMBL3822428, “Design, Synthesis, and Biological Evaluation of Potential Prodrugs Related to the Experimental Anticancer Agent Indotecan (LMP400)” (J Med Chem, 2016)
